Results reported in ChEMBL document CHEMBL4020842, “Discovery of N1-(4-((7-Cyclopentyl-6-(dimethylcarbamoyl)-7 H-pyrrolo[2,3- d]pyrimidin-2-yl)amino)phenyl)- N8-hydroxyoctanediamide as a Novel Inhibitor Targeting Cyclin-dependent Kinase 4/9 (CDK4/9) and Histone Deacetlyase1 (HDAC1) against Malignant Cancer” (J Med Chem, 2018).
Activity calls are given as the source filed them. The rule behind the calls is not given here.

Tests used:
[1] = tested on: T47D; test: Downregulation of Cyclin-D1 protein expression in human T47D cells after 48 hrs by Western blot method; type: functional, cell-based
Outline: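 Treated cells were lysed and CDK4 and cyclin D1 protein levels were assessed by Western blot.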

[2] = tested on: T47D; test: Induction of apoptosis in human T47D cells assessed as reduction in Bcl2 protein expression after 48 hrs by Western blot method; type: functional, cell-based
Outline: (§1)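 Cells were treated with or without test agent, alongside a control, for 48h. They were then lysed and analysed by Western blot for Bcl-2 protein and cleaved caspase 3.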

[3] = target: CDK2/Cyclin A2 (Homo sapiens) (UniProt P24941+P20248); test: Inhibition of recombinant human full length C-terminal 6His-tagged CDK2/N-terminal GST-tagged Cyclin-A co-expressed in baculovirus infected sf21 cells at 1 uM relative to control
[4] = target: LIM domain kinase 1 (Homo sapiens, UniProt P53667); test: Inhibition of recombinant human N-terminal His6-tagged LIMK1 (285 to 638 residues) expressed in baculovirus infected sf21 cells
Chain of LIM domain kinase 1 (P53667 whole entry, the tested form may be a part): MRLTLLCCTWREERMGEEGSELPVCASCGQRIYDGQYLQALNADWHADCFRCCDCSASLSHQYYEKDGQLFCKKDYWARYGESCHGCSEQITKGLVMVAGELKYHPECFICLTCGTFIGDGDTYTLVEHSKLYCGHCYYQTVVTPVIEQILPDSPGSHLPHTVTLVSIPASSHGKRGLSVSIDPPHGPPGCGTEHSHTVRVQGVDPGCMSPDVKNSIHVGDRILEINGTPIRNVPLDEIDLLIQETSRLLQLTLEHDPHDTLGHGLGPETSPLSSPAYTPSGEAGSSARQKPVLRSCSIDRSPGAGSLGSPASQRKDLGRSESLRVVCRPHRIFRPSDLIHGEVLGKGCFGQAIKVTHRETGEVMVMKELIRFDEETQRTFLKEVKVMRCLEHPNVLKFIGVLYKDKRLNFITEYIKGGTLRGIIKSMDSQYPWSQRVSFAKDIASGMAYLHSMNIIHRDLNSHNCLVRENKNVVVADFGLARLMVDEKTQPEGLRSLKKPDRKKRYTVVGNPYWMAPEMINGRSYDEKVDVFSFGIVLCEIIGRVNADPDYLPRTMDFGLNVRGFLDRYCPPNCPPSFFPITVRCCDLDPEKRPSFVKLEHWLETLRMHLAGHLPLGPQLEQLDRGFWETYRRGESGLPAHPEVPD

[5] = tested on: HepG2; test: Cell cycle arrest in human HepG2 cells assessed as accumulation at G2 phase at 2.5 to 10 uM after 24 hrs by propidium iodide staining based flow cytometry; type: functional
Outline: (§2)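 Cells were exposed for 24 h to a range of concentrations (625 nM, 2.5 and 10 µM), with DMSO vehicle as control. They were then stained with propidium iodide and analysed by flow cytometry to obtain the percentages of cells in G0/G1, S and G2 phases.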

[6] = tested on: T47D; test: Induction of apoptosis in human T47D cells assessed as late apoptotic cells at 10 uM after 48 hrs by annexin V-FITC/propidium iodide staining based flow cytometry (reference value: 6.16%); type: functional
[7] = tested on: MDA-MB-231; test: Induction of apoptosis in human MDA-MB-231 cells assessed as reduction in Bcl2 protein expression after 48 hrs by Western blot method; type: functional, cell-based; outline: as §1
[8] = tested on: HepG2; test: Induction of apoptosis in human HepG2 cells assessed as live cells at 10 uM after 48 hrs by annexin V-FITC/propidium iodide staining based flow cytometry (reference value: 96.7%); type: functional
[9] = tested on: Hep 3B2; test: Induction of apoptosis in human Hep3B cells assessed as necrotic cells at 10 uM after 48 hrs by annexin V-FITC/propidium iodide staining based flow cytometry (reference value: 4.97%); type: functional
[10] = tested on: HepG2; test: Induction of apoptosis in human HepG2 cells assessed as necrotic cells at 10 uM after 48 hrs by annexin V-FITC/propidium iodide staining based flow cytometry (reference value: 2.32%); type: functional
[11] = tested on: MDA-MB-231; test: Cell cycle arrest in human MDA-MB-231 cells assessed as decrease in S-phase at 625 nM after 24 hrs by propidium iodide staining based flow cytometry; type: functional; outline: as §2
[12] = tested on: T47D; test: Cell cycle arrest in human T47D cells assessed as accumulation at G2 phase at 2.5 to 10 uM after 24 hrs by propidium iodide staining based flow cytometry; type: functional; outline: as §2
[13] = tested on: MDA-MB-231; test: Induction of apoptosis in human MDA-MB-231 cells assessed as early apoptotic cells at 10 uM after 48 hrs by annexin V-FITC/propidium iodide staining based flow cytometry (reference value: 0.4%); type: functional
[14] = tested on: HepG2; test: Induction of apoptosis in human HepG2 cells assessed as necrotic cells at 1 uM after 48 hrs by annexin V-FITC/propidium iodide staining based flow cytometry (reference value: 2.32%); type: functional
[15] = tested on: HepG2; test: Induction of apoptosis in human HepG2 cells assessed as late apoptotic cells at 10 uM after 48 hrs by annexin V-FITC/propidium iodide staining based flow cytometry (reference value: 0.64%); type: functional
[16] = tested on: NCI-H460; test: Induction of apoptosis in human NCI-H460 cells assessed as late apoptotic cells at 5 uM after 48 hrs by annexin V-FITC/propidium iodide staining based flow cytometry (reference value: 1.29%); type: functional
[17] = tested on: MDA-MB-231; test: Induction of apoptosis in human MDA-MB-231 cells assessed as live cells at 1 uM after 48 hrs by annexin V-FITC/propidium iodide staining based flow cytometry (reference value: 98.1%); type: functional
[18] = target: Histone deacetylase 1 (Homo sapiens, UniProt Q13547); test: Inhibition of HDAC1 in human HepG2 cells assessed as increase in p53 phosphorylation at Ser15 residue at 1 to 5 uM after 48 hrs by Western blot method; type: cell-based
Chain of Histone deacetylase 1 (Q13547 whole entry): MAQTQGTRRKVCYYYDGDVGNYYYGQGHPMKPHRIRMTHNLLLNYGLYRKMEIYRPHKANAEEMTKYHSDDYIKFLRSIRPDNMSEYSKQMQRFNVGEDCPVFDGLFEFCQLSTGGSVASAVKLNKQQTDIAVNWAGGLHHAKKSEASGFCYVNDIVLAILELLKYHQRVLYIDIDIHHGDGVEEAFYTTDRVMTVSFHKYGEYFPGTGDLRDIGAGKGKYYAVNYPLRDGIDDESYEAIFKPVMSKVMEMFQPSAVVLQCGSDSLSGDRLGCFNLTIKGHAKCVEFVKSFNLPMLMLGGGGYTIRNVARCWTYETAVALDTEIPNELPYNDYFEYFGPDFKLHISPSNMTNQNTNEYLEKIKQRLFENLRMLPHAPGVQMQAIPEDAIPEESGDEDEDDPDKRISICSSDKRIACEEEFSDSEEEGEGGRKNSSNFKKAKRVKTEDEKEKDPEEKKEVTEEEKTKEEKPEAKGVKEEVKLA

[19] = tested on: T47D; test: Induction of apoptosis in human T47D cells assessed as live cells at 1 uM after 48 hrs by annexin V-FITC/propidium iodide staining based flow cytometry (reference value: 85.3%); type: functional
[20] = target: Calcium/calmodulin-dependent protein kinase kinase 2 (Homo sapiens, UniProt Q96RR4); test: Inhibition of recombinant human full length C-terminal 6His-tagged CaMKK2 expressed in baculovirus infected sf21 cells
Chain of Calcium/calmodulin-dependent protein kinase kinase 2 (Q96RR4 whole entry): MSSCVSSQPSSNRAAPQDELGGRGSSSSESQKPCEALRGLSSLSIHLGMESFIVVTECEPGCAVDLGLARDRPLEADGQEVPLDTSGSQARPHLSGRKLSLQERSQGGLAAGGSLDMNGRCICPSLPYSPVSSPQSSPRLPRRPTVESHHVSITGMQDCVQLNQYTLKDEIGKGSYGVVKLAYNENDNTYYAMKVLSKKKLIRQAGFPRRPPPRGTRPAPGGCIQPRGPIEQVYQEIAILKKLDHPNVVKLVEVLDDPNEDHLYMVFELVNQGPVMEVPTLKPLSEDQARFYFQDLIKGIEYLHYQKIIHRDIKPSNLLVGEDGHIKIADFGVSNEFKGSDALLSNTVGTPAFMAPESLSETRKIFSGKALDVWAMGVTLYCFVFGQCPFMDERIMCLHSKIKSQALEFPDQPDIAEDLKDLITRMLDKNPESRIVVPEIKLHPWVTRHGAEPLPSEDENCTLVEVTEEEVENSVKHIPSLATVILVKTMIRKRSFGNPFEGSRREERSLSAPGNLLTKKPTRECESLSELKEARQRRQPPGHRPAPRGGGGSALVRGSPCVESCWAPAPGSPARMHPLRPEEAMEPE

[21] = tested on: Hep 3B2; test: Induction of apoptosis in human Hep3B cells assessed as live cells at 1 uM after 48 hrs by annexin V-FITC/propidium iodide staining based flow cytometry (reference value: 97.9%); type: functional
[22] = tested on: NCI-H460; test: Cytotoxicity against human NCI-H460 cells assessed as reduction in cell viability after 72 hrs by CCK8 assay; type: functional, cell-based; settings: NCI-H460, 72 h
[23] = tested on: Mus musculus; test: Downregulation of Bcl2 level in tumor of Balb/c mouse implanted with mouse Fluc-labeled 4T1 cells at 90 to 130 mg/kg, […] daily for 18 days by immunohistochemical analysis; type: functional, organism-based
[24] = tested on: A549; test: Cytotoxicity against human A549 cells assessed as reduction in cell viability after 72 hrs by CCK8 assay; type: functional, cell-based; settings: A549, 72 h
[25] = tested on: Hep 3B2; test: Induction of apoptosis in human Hep3B cells assessed as early apoptotic cells at 1 uM after 48 hrs by annexin V-FITC/propidium iodide staining based flow cytometry (reference value: 1.91%); type: functional
[26] = tested on: HepG2; test: Induction of apoptosis in human HepG2 cells assessed as caspase-3 cleavage after 48 hrs by Western blot method; type: functional, cell-based
Outline: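 Cells were treated with or without compound and control for 48 h, then lysed. Bcl-2 and cleaved caspase 3 were assessed by Western blot.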

[27] = tested on: Hep 3B2; test: Induction of apoptosis in human Hep3B cells after 48 hrs by annexin V-FITC/propidium iodide staining based flow cytometry; type: functional, cell-based
[28] = tested on: T47D; test: Induction of apoptosis in human T47D cells assessed as late apoptotic cells at 1 uM after 48 hrs by annexin V-FITC/propidium iodide staining based flow cytometry (reference value: 6.16%); type: functional
[29] = tested on: NCI-H460; test: Induction of apoptosis in human NCI-H460 cells assessed as late apoptotic cells at 1 uM after 48 hrs by annexin V-FITC/propidium iodide staining based flow cytometry (reference value: 1.29%); type: functional
[30] = tested on: HepG2; test: Induction of apoptosis in human HepG2 cells after 48 hrs by annexin V-FITC/propidium iodide staining based flow cytometry; type: functional, cell-based
[31] = target: Cyclin-dependent kinase 1/cyclin B1 (Homo sapiens) (UniProt P06493+P14635); test: Inhibition of recombinant human full length C-terminal 6His-tagged CDK1/N-terminal GST-tagged Cyclin-B co-expressed in baculovirus infected sf21 cells at 1 uM using histone H1 substrate in presence of [gamma33P]ATP after 10 mins by scintillation counting method relative to control
Chain of Cyclin-dependent kinase 1/cyclin B1 (Homo sapiens) (P06493 whole entry, looked up): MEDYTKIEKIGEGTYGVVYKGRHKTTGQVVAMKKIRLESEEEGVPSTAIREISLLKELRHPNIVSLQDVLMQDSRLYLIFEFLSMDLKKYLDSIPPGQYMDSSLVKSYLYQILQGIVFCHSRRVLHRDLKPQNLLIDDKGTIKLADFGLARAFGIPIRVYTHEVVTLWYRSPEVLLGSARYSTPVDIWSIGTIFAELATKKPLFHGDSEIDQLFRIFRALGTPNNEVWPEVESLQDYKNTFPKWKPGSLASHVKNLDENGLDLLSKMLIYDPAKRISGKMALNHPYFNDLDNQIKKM
Chain of Cyclin-dependent kinase 1/cyclin B1 (Homo sapiens) (P14635 whole entry, looked up): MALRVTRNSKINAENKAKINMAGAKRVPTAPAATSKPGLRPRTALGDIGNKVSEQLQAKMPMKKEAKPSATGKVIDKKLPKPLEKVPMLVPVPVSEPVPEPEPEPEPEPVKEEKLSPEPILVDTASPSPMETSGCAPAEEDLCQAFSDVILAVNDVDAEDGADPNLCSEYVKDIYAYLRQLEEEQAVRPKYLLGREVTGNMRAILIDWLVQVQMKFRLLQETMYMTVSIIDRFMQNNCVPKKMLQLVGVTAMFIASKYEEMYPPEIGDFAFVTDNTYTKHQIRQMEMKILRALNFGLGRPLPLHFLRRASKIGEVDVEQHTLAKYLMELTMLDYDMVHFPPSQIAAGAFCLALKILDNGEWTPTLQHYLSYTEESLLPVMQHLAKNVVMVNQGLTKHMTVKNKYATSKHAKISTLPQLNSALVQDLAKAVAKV

[32] = tested on: NCI-H460; test: Cell cycle arrest in human NCI-H460 cells assessed as decrease in S-phase at 625 nM after 24 hrs by propidium iodide staining based flow cytometry; type: functional; outline: as §2

Q: Which Activity [1] does the source give for `CN(C)C(=O)c1cc2cnc(Nc3ccc(NC(=O)CCCCCCC(=O)NO)cc3)nc2n1C1CCCC1` here?
A: Dose-dependent effect

Q: What about the Activity [2] of the same compound?
A: Active

Q: What about the inhibition [3] of the same compound?
A: 71%

Q: What about the IC50 [4] of the same compound?
A: 0.044 µM

Q: What about the Activity [5] of the same compound?
A: Active

Q: What about the Activity [6] of the same compound?
A: 17.1%

Q: What about the Activity [7] of the same compound?
A: Active

Q: And the Activity [8]?
A: 73.3%

Q: And the Activity [9]?
A: 3.02%

Q: And the Activity [10]?
A: 5.75%

Q: And the Activity [11]?
A: Active

Q: And the Activity [12]?
A: Active

Q: And the Activity [13]?
A: 5.09%

Q: What about the Activity [14] of the same compound?
A: 3.95%

Q: What about the Activity [15] of the same compound?
A: 11.7%

Q: What about the Activity [16] of the same compound?
A: 5.38%

Q: And the Activity [17]?
A: 95.6%

Q: What about the inhibition [18] of the same compound?
A: Active

Q: What about the Activity [19] of the same compound?
A: 88.3%

Q: And the IC50 [20]?
A: 0.053 µM

Q: And the Activity [21]?
A: 85.8%

Q: What about the IC50 [22] of the same compound?
A: 3.78 µM

Q: What about the Activity [23] of the same compound?
A: Active

Q: What about the IC50 [24] of the same compound?
A: 1.33 µM

Q: What about the Activity [25] of the same compound?
A: 3.82%

Q: And the Activity [26]?
A: Active

Q: And the Activity [27]?
A: Dose-dependent effect

Q: And the Activity [28]?
A: 6.48%

Q: And the Activity [29]?
A: 1.48%

Q: And the Activity [30]?
A: Dose-dependent effect

Q: What about the inhibition [31] of the same compound?
A: 55%

Q: What about the Activity [32] of the same compound?
A: Active
